Assay results: the EternaBench riboswitch data

Test system: MS2 coat protein
Assay: apparent Kd, MS2 coat protein; higher = weaker binding; RNA-MaP array; FMN 200 µM where present
Procedure, shortened: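 Stalled E. coli RNA polymerase transcribed each design on Illumina sequencing-chip clusters. The clusters were titrated with SNAP-549-labelled MS2 coat protein, starting at 0.7 or 1.5 nM and doubling up to 3 µM, first without ligand and then with constant ligand, in 100 mM Tris-HCl pH 7.5, 80 mM KCl, 4 mM MgCl2, BSA, DTT, yeast tRNA and Tween-20. Green signal was normalised to red-channel RNA signal and to the control-cluster median Fmax. The apparent Kd is the median of filtered binding-curve fits made for each cluster.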

[1] = designed as: OFF switch for flavin mononucleotide, no ligand
[2] = ligand present: flavin mononucleotide, designed as: OFF switch for flavin mononucleotide
[3] = designed as: ON switch for flavin mononucleotide, no ligand
[4] = ligand present: flavin mononucleotide, designed as: ON switch for flavin mononucleotide

| Sequence | apparent Kd [1] [nM] | apparent Kd [2] [nM] | apparent Kd [3] [nM] | apparent Kd [4] [nM] |
| --- | --- | --- | --- | --- |
| CCUGCACAUGAGGAUCACCCAUGUCAGGAUAUCUCGCCGUCGGCUUGCCGACGGUAUUAGAGAAGGGACACGGG | 29.3 | 26 |  |  |
| CCUGGCACAUAGAAGGGUACAUGGCCUCUGCUACAUGAGGAUCACCCAUGUGCAGGAUAUGUGUGCCAGACUAUGCCGGUGUAA | 20.2 | 16.1 |  |  |
| CCUGUGUAAGGAUAUGACAAUGGUAUCUUCGGAUACCAUUGUCAGAAGGUACAUGAGGAUCACCCAUGUAACAC | 15 | 30.4 |  |  |
| CCUGUGUGAGGAUAUGGUGUUGGAAAAAAGGAAUAGCUCCUCCAGAAGGCACAUGAGGAUCACCCAUGUCGUGG | 21.4 | 53.2 |  |  |
| CCUUGGAUUGAGGAUAUAUGAACCUUUACGGUUGUAGAAGGCAGGACAUGAGGAUCACCCAUGUGGUGGCGCUC | 1280 | 1010 |  |  |
| CCUUUGAAGAUCCUAGUUUUCGACAUGAGGAUCACCCAUGUGCAGGAUAUCGUGCCAGUGCUGUGCGAGAAGGGCAGUCUCUGC | 63.2 | 70.9 |  |  |
| CCUUUGUCAGGAUAUCAGUACAGGUCGAGUUUAGACCUGUUUGAGAAGGGACAUGAGGAUCACCCAUGUAAAAC | 125 | 161 |  |  |
| CGAAGCCAAGGAUAUACAUGAGGAUCACCCAUGUGUUCCAGGCAAGCACAGCAGCGACGUAGAAGGUGGCUUCA | 17.6 | 41.7 |  |  |
| CGAGACCUCACAGGAUAUGCUGGACUUUGUCCAGCAGAAGGGUGAAAACAUGAGGAUCACCCAUGUAUGGUCUCCAAAUUUAAG |  |  | 195 | 13.2 |
| CGAGAUACGCUCGUCCGAAAGGGACAUGAGGAUCACCCAUGUAGAAGGCGAUGCGCAACUCGCAUUGAGGAUAUAUACUGCAGA | 5.78 | 5.89 |  |  |
| CGAGAUCUUGAGAAGGCAUAAUAUAUAAUACCACAUGUUUACAUGAGGAUCACCCAUGUUACCUAUGAGGAUAUCAGGAUUUCG | 18.5 | 16.1 |  |  |
| CGAGCCGGCACUGAGGAUAUUCAUAUUUAAACAUGAGGAUCACCCAUGUAGGCCAGAAGGCCUUGGGAGAAGGCAGGUCGGCUCC |  |  | 379 | 27.2 |
| CGAGCUGCUGUGAGGAUAUACCUAUGGAUACAUGGGUAGAAGGCACAUGAGGAUCACCCAUGUCCUGCAGCUCG | 43.2 | 273 |  |  |
| CGAGUACAUGAGGAUCACCCAUGUUAUGAAUUGUCAGGAUAUGGAUAUUGUUGACAUGCGCCAGAAGGGACUUCUG |  |  | 27.5 | 20.2 |
| CGAUAACAUAGUUAUCCGUAACGGACAUGAGGAUCACCCAUGUAGGAUAUGUUACUCCACGAGUAACAGAAGGACAUGAGUCUU | 19.3 | 95.7 |  |  |
| CGAUAUGAUAGAGGAUAUGUUUAACAUGAGGAUCACCCAUGUGACAUGGGAUUAAUAUAUAACUUACAGAAGGCUAUUCAAUCG | 34.4 | 52.4 |  |  |
| CGAUCGUUGCAGAAGGUUAUAAUUUUAUCUACAUGUUUAACAUGAGGAUCACCCAUGUUUUUGAUGAAGGAUAUGCAAGGGUCG | 6.88 | 7.12 |  |  |
| CGAUGUUAUGUCAGGAUAUGCGUUGCGAAAGCAAUGUAGAAGGGACAUGAGGAUCACCCAUGUGCUAACCAUCG | 18.7 | 51.1 |  |  |
| CGCAACAUACAGAAGGAGUAAUUUAGAAGUGUACUAGGAUAUGUUUACAUGAGGAUCACCCAUGUCGAUGGGUAAAUAGUUGCG | 988 | 437 |  |  |
| CGCAACUCUUCACAUGUAAACAUGAGGAUCACCCAUGUAAUGAGAAGGAGGAAGAAGAGAGAUUCCUAGGAUAUCAGAGUUGCG | 6.83 | 6.52 |  |  |
| CGCAAGUCAGGAUAUUCGACAGGUAAAUCAGUGGAUCAGUAGGAGAAGGGACAUGAGGAUCACCCAUGUAUGUA | 49.7 | 29.6 |  |  |

| Sequence | apparent Kd [1] [nM] | apparent Kd [2] [nM] | apparent Kd [3] [nM] | apparent Kd [4] [nM] |
| --- | --- | --- | --- | --- |
| CGCAUGGAGGGAGGAUAUGACAUGAGGAUCACCCAUGUAAAGGAUCCGACGUCAGAAGGCCCUAAGAAUUUACACAUUCUCUUA | 119 | 26.7 |  |  |
| CGCGAACAGGCUAACAUGAGGAUCACCCAUGUGGACUCAUGGUAGGAUAUCGGGAAGGAGGAAACCGAGAAGGGCCGGUGAGCU |  |  | 65.6 | 86.5 |
| CGCGAACAUGAGGAUCACCCAUGUGGGUGGAACGUAGGAUAUACGUAGGUCUUUAAUACAGUAGAAGGACGUUCGC |  |  | 264 | 118 |
| CGCGAUGCGGUUGGCCCUGGGCGAGAGGAUAUGGGCAGCGGGACAUGAGGAUCACCCAUGUUCUCUCAGAAGGCUCGAGCAGGC |  |  | 217 | 34.7 |
| CGCUACACCCAGAAGGACAUGAGGAUCACCCAUGUAGGAUAUGGGAGACACAGUCCCAUGUAGAGAAAUUACGCUAGUGUAGCG |  |  |  | 79 |
| CGCUACUACCAGAAGGACAUGAGGAUCACCCAUGUAGGAUAUGGGUUACACGUUCCUGUGAAUUGUAACGACGCUACGUAUGCG |  |  | 203 | 13.4 |
| CGCUCAAUUCUUUAGGUUAGAAUCAGAAGGCGUAACAUGAGGAUCACCCAUGUAUAGACGUGUAACGAGGAUAUGAAUUGAGCG | 5.64 | 5.46 |  |  |
| CGCUCACAUGAGGAUCACCCAUGUCCUAGGAGGUCAGGAUAUAGCUCGCAUGCGUUGAGGCUAGAAGGGACAGCUG |  |  | 259 | 74.7 |
| CGCUCAUUAUAUAAGGAAAGAAUCAGAAGGCGUUACAUGAGGAUCACCCAUGUUUUGUAUAGUAACGAGGAUAUGAUAUGAGCG | 18.6 | 16 |  |  |
| CGCUCUAUAUAUAAGGCAAGAAUCAGAAGGCGUUACAUGAGGAUCACCCAUGUUUUGUAUAGUAACGAGGAUAUGAUAUGAGCG | 15.3 | 15.1 |  |  |
| CGCUGGAUCGAGAAGGCCAUGUGGGACGCGAGCAGUGAUGUUAGGACAUGGAGGAUAUCGAACAUGAGGAUCACCCAUGUAACC |  |  | 438 | 25.5 |
| CGCUGGUGACAGCAUCCAUCAAAACAUGAGGAUCACCCAUGUAGAAGGCUGUACGGUUACCGUACAGAGGAUAUACAAUGAUGA | 15.9 | 26.4 |  |  |
| CGCUGUCACGCAGGAUAUGCAUUGGAUUACAAUGCAGAAGGGCGAUAACAUGAGGAUCACCCAUGUGUAGACAGUGAAGAAGAG |  |  | 145 | 27.2 |
| CGCUGUCACGCAGGAUAUGCAUUGGAUUCCAAUGCAGAAGGGCGAUUACAUGAGGAUCACCCAUGUGUCGACAGUGAAGAAGAG |  |  | 599 | 44 |
| CGCUGUCAUGCAGGAUAUGCAUUGGUUUACAAUGCAGAAGGGCGAUUACAUGAGGAUCACCCAUGUGUAGACAGUGAAGAAGAG |  |  | 157 | 12.9 |
| CGCUUUAUAUAUUUGGCAAGAAUCAGAAGGCGUUACAUGAGGAUCACCCAUGUUUUGUAUAGUAACGAGGAUAUGAUAUGAGCG | 14.6 | 14.8 |  |  |
| CGGCCGGAUCGAGGAUAUAAGUCUAGGACAUGAGGAUCACCCAUGUAUGUCUUAGAAGGCGAUCCGGCCAGCCUGUUACAGGCA |  |  | 32.9 | 6.18 |
| CGGCGGAAAGGAUAUGCAGUAAUAUCCAAAUGUGGGCCACGACAUGAGGAUCACCCAUGUAGAAGGUUCAGCCG | 14.7 | 13.6 |  |  |
| CGGCGGAAGCAGAAGGCAUGAACGGACAUGAGGAUCACCCAUGUUGGAAACUCAUGCCCGAAAGAUGAGGAUAUGCGUCCGGGU | 71.7 | 18.5 |  |  |
| CGGUCGAAGUAAGGAUAUCGACUGGAUAACAGUCGAGAAGGUACAUGAGGAUCACCCAUGUAAUCCUAUAAUAAAUAACGACCG | 12.1 | 15.5 |  |  |
| CGGUGACGUGUAGGAUAUGGCGAUGGGUUUUGGCCAGAAGGACAUGAGGAUCACCCAUGUGGUAGAGGGUUGGCGGCUGCCCGU | 47.4 | 181 |  |  |
